Screens deposited in PubChem BioAssay by several laboratories.
Most compounds without a hit are left out; they make up all but 1.5% or so of the library.
FID counter: compounds displacing fluorescent DNA intercalator, primary screen, artefact control for HCV NS3 helicase inhibitor project, biochemical, FID fluorescence. DNA fluorescent intercalator displacement. inhibition, % at 7.9 µM. 290,000 tested, 0.17% active; in the data active = inhibition above about 37%;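 note: 0% = vehicle and 100% = reference compound; higher means more ethidium bromide displaced from hairpin DNA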
MEX-5 binding: MEX-5 zinc finger RNA-binding disruptors – biochemical, C. elegans, fluorescence polarization, MLPCN library, primary screen; Zinc finger protein mex-5 (Caenorhabditis elegans), Q9XUB2; MEX-5/FITC-TCR2 RNA binding; hits give low values; activity score (negative = inhibition of binding), % at 10 µM; 300,000 tested, 0.38% active; AID 1832, 2009;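 active = inhibition past about -25% in most replicates, and total fluorescence under double the plate's negative control median, limit read from the data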;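 note: 0% = DMSO and -100% = 5 µM competing unlabeled TCR2 RNA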
Target sequence (Q9XUB2 whole entry, looked up): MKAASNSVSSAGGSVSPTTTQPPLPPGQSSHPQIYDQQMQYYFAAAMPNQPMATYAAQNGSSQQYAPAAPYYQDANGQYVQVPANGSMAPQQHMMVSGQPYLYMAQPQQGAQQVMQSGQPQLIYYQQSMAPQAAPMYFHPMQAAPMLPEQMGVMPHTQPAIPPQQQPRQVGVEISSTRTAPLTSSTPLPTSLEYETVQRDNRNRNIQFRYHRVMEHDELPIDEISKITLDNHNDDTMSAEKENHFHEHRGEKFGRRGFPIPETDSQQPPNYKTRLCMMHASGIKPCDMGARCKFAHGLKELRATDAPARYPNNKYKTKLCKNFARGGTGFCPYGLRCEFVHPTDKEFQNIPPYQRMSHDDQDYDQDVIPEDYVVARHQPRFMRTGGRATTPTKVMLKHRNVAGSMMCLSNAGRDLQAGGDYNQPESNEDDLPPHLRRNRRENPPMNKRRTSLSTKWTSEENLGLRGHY
HCV core dimer: inhibitors of HCV core protein dimerization, primary screen, biochemical, TR-FRET, high-throughput | TR-FRET GST/Flag-core106 dimerization, 1536-well | inhibition, % at 5 µM | 300,000 tested, 0.33% active;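 active = inhibition above the mean of all tested compounds plus 3 SD, set per screening campaign, cut at about 45% in these data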
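Assay system: Tagged HCV core106 pair (GST and Flag) | Buffer or medium: KF-containing HEPES buffer, pH 7.45, DTT, CHAPS, BSA | Also added: Eu donor and XL665 acceptor anti-tag antibodies | Dosing: One concentration, 5 µM, in 0.5% DMSO | Timing: 4 h at 22.5 °C | Technique: TR-FRET 671 and 617 nm emission | Repeats: Singlicate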
NRP1-CendR mod: modulators of CendR peptide binding to NRP-1, primary screen, biochemical, fluorescence polarization, uHTS | FAM-RPARPAR peptide binding to NRP-1 | inhibition, % at 25 µM | 360,000 tested, 0.85% active | AID 602438, 2012;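 active = inhibition or corrected inhibition above about 18%, plus a signal ratio from 0.5 to 1.5, limit read from the data, passing the limit was not always enough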
An asterisk follows results filed as active; . = no result shown.

SMILES | FID counter | MEX-5 binding | HCV core dimer | NRP1-CendR mod
Cc1ccccc1C1N=C2Oc3ccccc3C=C2C(=O)N1 (stereo unspecified) | . | . | . | 1
C/C(=N\NC(=O)c1cccnc1)c1ccccc1 | -6 | 3 | -1 | 11
CCCOc1ccc(F)cc1-c1cc(C(=O)NCc2cc(C(F)(F)F)cc(C(F)(F)F)c2)[nH]n1 | . | . | . | -7
Cc1ccc(Cc2c(-c3ccc(C)cc3)nc3c(Cl)cc(C(F)(F)F)cn23)cc1 | . | . | . | -19
Cc1cccc(N=Nc2c(O)[nH]c3ccc(Br)cc23)c1 | 8 | -33* | -1 | -30
CCc1ccc(S(=O)(=O)/N=C2\C=C(Nc3cccc(C(=O)O)c3)C(=O)c3ccccc32)cc1 | 11 | -14 | 2 | 41*
COc1cccc(NC(=O)C2CC(=O)N=C(N)S2)c1 (stereo unspecified) | -1 | -1 | -7 | 3
O=C(/C=C/c1ccco1)NC(=S)NNC(=O)c1ccco1 | -8 | -26* | 5 | -16
Cc1cc(C(=O)OCC(=O)c2cccc([N+](=O)[O-])c2)c2cccc(C)c2n1 | 2 | 2 | 88* | 4
Cc1ccc(Nc2nc(=O)c3cc([N+](=O)[O-])ccc3s2)cc1 | -1 | -5 | 48* | -7
Nc1nc2ccccc2cc1C(=O)NCc1ccc(Cl)cc1Cl | . | . | . | -31
O=C(NCc1ccc2c(c1)OCO2)c1ccc(Br)cc1 | -5 | -1 | 0 | 2
CN(CC(=O)Nc1cccc(F)c1)C(=O)c1cc(-c2ccco2)nc2ccccc12 | . | 1 | 59* | -23
CC1CCN(C(=O)N[C@@H](Cc2ccccc2)C(=O)O)CC1 | -2 | -1 | 0 | 20*
N#C/C(=C(/O)CSc1nnc(Cc2cccs2)n1C1CCCCC1)c1nc2ccccc2[nH]1 | -33 | 3 | 63* | -36
Cc1c(NC(=O)Cn2[nH]c(=O)c3ccccc3c2=O)c(=O)n(-c2ccccc2)n1C | -3 | 1 | 3 | -10
C/C=C\C(=O)Nc1cccc(C2=NOC3(C2)C[C@@H](C(N)=O)N(C(=O)CC(c2ccccc2)c2ccccc2)C3)c1 (stereo partly specified) | . | 1 | 16 | 14
Nc1cccc2c(O)cc(S(=O)(=O)O)cc12 | . | . | . | 1
CC1Cc2ccccc2N1Cc1nc2cc(Cl)ccc2c(=O)[nH]1 (stereo unspecified) | -11 | 1 | 72* | -6
COc1ccc(Nc2cc(C(=O)NCCCN3CCN(C)CC3)c3ccccc3n2)cc1 | 41* | -2 | -11 | 2
Cn1c(=O)cc2c3c(c(N4CCCCC4)ccc31)C(=O)c1ccccc1-2 | 8 | -40* | -17 | 58*
CCCCN1C[C@H](CSC)[C@@H](CC(=O)Nc2ccc(Br)cc2)C1=O | . | . | . | -12
COCc1cccc(-c2csc(C(C)(O)c3ccccc3)n2)c1 (stereo unspecified) | . | . | . | 41*
O=C(COC(=O)Cn1cnc2ccccc21)Nc1ccc(Br)cc1 | . | . | . | 32*
CC(C)n1ncc2c(C(=O)Nc3ccc(S(C)(=O)=O)cc3)cc(C3CC3)nc21 | . | . | . | 0
SMILES | FID counter | MEX-5 binding | HCV core dimer | NRP1-CendR mod
O=C(Nc1ccc2ccccc2n1)c1ccccc1Cl | -8 | -1 | -6 | 4
CCOC(=O)[C@]12CCC=C1N(CCC1=CCCCC1)C(=O)[C@H](CC(=O)N1CCSCC1)C2 | . | . | . | -1
COc1ccc(C(=O)NCCNc2nc3cc(C)cc(C)c3cc2C#N)c(OC)c1 | . | . | . | -1
CCOC(=O)c1c(NC(=O)COc2ccccc2OCC)sc2c1CC(C)(C)NC2(C)C | . | -1 | 0 | 9
O=C(Cn1ccc(NC(=O)OCc2ccccc2)nc1=O)NCCN1CCOCC1 | . | . | . | 38*
CC(O)(c1ccccc1)c1nc(-c2ccccc2)cs1 (stereo unspecified) | . | . | . | 3
CCCCC1=CC2=CC(=O)C(C)(OC(=O)CC)C(=O)C2=CN1Cc1ccc(OC)cc1 (stereo unspecified) | . | -5 | 8 | 35*
Cc1ccc(S(=O)(=O)CCSc2nc(C)cc(C(F)(F)F)c2C#N)cc1 | -3 | -54* | 13 | -65
COc1ccc2c(c1)c1nc3ccccc3nc1n2CCCN1C(=O)c2ccccc2C1=O | -3 | -42* | 0 | -92
Cc1ccc(C)c(-n2c(SCC(=O)N3CCC(C(=O)O)CC3)nnc2-c2cccc(Cl)c2)c1 | -46 | 1 | 7 | 27*
O=C1C(Cl)=C(Nc2ccccc2O)C(=O)N1c1ccccc1 | 1 | -31* | 4 | -25
CN(C)CCn1c(=O)n(-c2ccc(F)cc2)c(=O)c2c3c(sc21)CCCCC3 | 16 | -1 | -3 | 35*
CC1(OC(=O)c2cccs2)C(=O)C=C2C=C(c3ccsc3)OC=C2C1=O (stereo unspecified) | . | -27* | 22 | .
c1coc(-c2nnc(-c3ccco3)nn2)c1 | -2 | -59* | 21 | 8
c1cc2c(c(CC3CO3)c1CC1CO1)OCCOCCOCCOCCO2 (stereo unspecified) | . | . | . | -10
Oc1ccc(N=Nc2n[nH]c(-c3ccccc3)n2)cc1 | 5 | -37* | -22 | -8
CC1(Br)C(Sc2ccccc2[N+](=O)[O-])=Nc2ccccc21 (stereo unspecified) | . | . | . | 21
COc1ccc(/C=C2\C(=O)OCc3cc(OC)c(OC)cc32)cc1OC | -18 | 1 | -2 | 25*
O=C(COC(=O)c1ccc(N2CCCC2=O)cc1)c1ccccc1 | -19 | 1 | 6 | 28*
COc1ccc(S(=O)(=O)N2CCCCC2)cc1NC(=O)c1c(F)cccc1Cl | . | . | . | 26*
Cc1ccc(-n2ncc3c(NNC(=O)c4ccco4)ncnc32)c(C)c1 | -1 | -6 | -2 | -7
O[C@@H]1CN(Cc2cccs2)[C@@H](c2ccc(Cl)cc2)C[C@H]1n1cc(-c2ccc(F)cc2)nn1 | . | . | . | -11
CCc1cc(=O)oc2cc(OCC(=O)N3CCC[C@H]3C(=O)O)ccc12 | 95* | -1 | 2 | 6
O=C1C=C(c2ccc3[nH]ccc3c2)CCC1 | . | -1 | 5 | 1
CCC1=NN2C(=N)/C(=C\c3ccc(SCc4ccco4)o3)C(=O)N=C2S1 | -16 | -32* | 14 | -196
CC1CCCC(NC(=O)CCN2C(=O)COc3ccccc32)C1C (stereo unspecified) | . | . | . | -1
Cc1ccccc1S(=O)(=O)N1CCN(c2ccc3c(c2)C2CC3CCN2C(=O)OCc2ccccc2)CC1 (stereo unspecified) | . | . | . | 16
COc1ccc(-c2cc(C(=O)N(C)CC(=O)Nc3cccc(F)c3)c3ccccc3n2)cc1OC | . | . | . | -1
